These results are taken from ChEMBL document CHEMBL4334439, “Discovery, Optimization, and Target Identification of Novel Potent Broad-Spectrum Antiviral Inhibitors” (J Med Chem, 2019).

In general, EC50 refers to the concentration needed to bring the measured effect to its halfway point. As a reminder, the CC50 is the concentration that lowers cell viability or growth by half.

The subject of data set [1] is Hepatitis C virus. Description: Antiviral activity against HCV JFH-1 harboring K78E/E2-G451R/NS3-M260K/NS5A-T462I mutant infected in human Huh7.5.1 cells after 2 days by renilla luciferase reporter gene assay. It is filed as functional, organism-based, Hepacivirus hominis. The conditions noted are these: JFH-1, Huh-7.5.1, 48 h. The gist of the method:
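Renilla luciferase reporter HCVcc (hRluc inserted in NS5A, aa 399/400) came from electroporated Huh7.5.1 supernatant. Virus plus serially diluted compound (top 30 or 6 μM) was added to Huh7.5.1 cells (1×10^4/well) and luminescence read. EC50 is 50% luminescence reduction.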

Data set [2] concerns Hepatitis C virus. Kind of data set: Antiviral activity against EGFP-fused HCV JFH-1 harboring K78E/E2-G451R/NS3-M260K/NS5A-T462I mutation infected in human Huh7.5.1 cells assessed as combination index after 2 days in presence of sofosbuvir by qRT-PCR analysis. It is filed as functional, Hepacivirus hominis. Summed up: (§1)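 In HCVcc-infected Huh7.5.1 cells (1×10^4/well, overnight, 37 °C), compound was given at various concentrations alone or with the named approved antiviral. After 2 days HCV RNA was quantified by qRT-PCR to derive the combination index.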
(Quantitative PCR measures a nucleic acid by following its amplification.)

Data set [3] concerns Hepatitis C virus. Kind of data set: Antiviral activity against EGFP-fused HCV JFH-1 harboring K78E/E2-G451R/NS3-M260K/NS5A-T462I mutant infected in human Huh7.5.1 cells assessed as reduction in viral RNA level after 2 days by qRT-PCR analysis. The class given is functional, organism-based. The gist of the method:
(§2)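 Huh7.5.1 cells at 1×10^4/well, grown overnight at 37 °C. HCVcc was mixed with serially diluted compound (top 30 or 6 μM), given alone or with the named drug, and added to the cells. Viral RNA was read by qRT-PCR after 2 days. EC50 is the concentration giving 50% RNA reduction.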

Data set [4] in a line: Cytotoxicity against human Huh7.5.1 cells assessed as decrease in cell viability after 48 hrs by WST1 assay. The class given is cell-based. The gist of the method: (§3)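 Cells seeded at 1 × 10^4 per well and cultured overnight at 37 °C, then incubated 48 h with serially diluted compounds. Viability read with WST-1 reagent as absorbance at OD450/OD630.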
Data set [5] has as its system Hepatitis C virus. Kind of data set: Antiviral activity against EGFP-fused HCV JFH-1 harboring K78E/E2-G451R/NS3-M260K/NS5A-T462I mutation infected in human Huh7.5.1 cells assessed as reduction in viral RNA level after 2 days in presence of boceprevir by qRT-PCR analysis. The class given is functional, organism-based. The note with it: Hepacivirus hominis. Summed up:
as §2

Data set [6] addresses Heat shock protein HSP90 (Homo sapiens) (UniProt P07900+P08238). Description: Binding affinity to HSP90 (unknown origin). It is filed as protein assay.
Data set [7] is described as follows: Selectivity index, ratio of CC50 for African green monkey Vero cells to EC50 for RSV infected in African green monkey Vero cells. The class given is toxicity. The conditions noted are these: read-out: Ratio CC50/EC50.
Another data set concerns Influenza A virus. Description: Antiviral activity against Gaussia tagged Influenza A virus (A/Puerto Rico/8/34(H1N1)) infected in MDCK cells assessed as inhibition of H1N1 replication measured at 24 hrs post infection by luciferase reporter gene assay. It is filed as functional, organism-based. The conditions noted are these: A/Puerto Rico/8/1934(H1N1). Summed up: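 MDCK cells at 1×10^5/well, cultured overnight, were infected with A/PR/8/34(H1N1)-Gaussia luciferase at MOI 0.1. Compound (0.05–20 µM) was added immediately. Luminescence or qRT-PCR was read at 24 hpi; EC50 is 50% reduction.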
(In general: Reporter assays use an easily measured gene product as a stand-in for the process of interest.)

The nature of data set [8]: Cytotoxicity against human RD cells infected with EV71 assessed as decrease in cell viability after 48 hrs by WST1 assay. It is filed as cell-based. Summed up: as §3
(Tetrazolium assays rely on reduction of a dye to a coloured formazan, in cell work by metabolically active cells.)

Data set [9] relates to Hepatitis C virus. Description: Antiviral activity against EGFP-fused HCV JFH-1 harboring K78E/E2-G451R/NS3-M260K/NS5A-T462I mutation infected in human Huh7.5.1 cells assessed as combination index after 2 days in presence of cyclosporin A by qRT-PCR analysis. It is filed as functional, Hepacivirus hominis. The gist of the method: as §1
In another data set the test system is Enterovirus A71. Description: Antiviral activity against EV71 infected in human RD cells measured at 24 hrs post-infection by luciferase reporter gene assay. It is filed as functional, organism-based. The note with it: Enterovirus A. Summed up:
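RD cells at 1×10^4/well, cultured overnight, were infected with EV71(FY)-Luc at MOI 1 and treated with compound immediately afterwards. Luminescence read-out; EC50 is 50% signal reduction.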

The species entered for the next data set is Homo sapiens. Kind of data set: Potency index, ratio of teriflunomide IC50 to test compound IC50 for C-terminal 6-His tagged recombinant human DHODH N-terminal domain delta29 mutant expressed in Escherichia coli BL21(DE3). Summed up: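 DCIP assay: His6-Δ29 human DHODH at 10 nM final in 50 mM HEPES pH 7.7, 150 mM KCl, 0.1% Triton X-100, with 100 μM UQ0 and 120 μM DCIP, preincubated 5 min at RT. Reaction started with 500 μM dihydroorotate; A600 read every 30 s for 6 min.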

For data set [10], the system named is Hepatitis C virus. Kind of data set: Antiviral activity against EGFP-fused HCV JFH-1 harboring K78E/E2-G451R/NS3-M260K/NS5A-T462I mutation infected in human Huh7.5.1 cells assessed as combination index after 2 days in presence of daclatasvir by qRT-PCR analysis. The class given is functional, Hepacivirus hominis. The gist of the method: as §1
For data set [11], the system named is Hepatitis C virus. Description: Antiviral activity against GFP-fused HCV JFH-1 harboring K78E/E2-G451R/NS3-M260K/NS5A-T462I mutant infected in human Huh7.5.1 cells assessed as reduction in viral infection preincubated for 2 hrs followed by viral infection and measured after 48 hrs by epifluorescence microscopic analysis. It is filed as functional, organism-based. The note with it: Hepacivirus hominis. The gist of the method: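 Huh7.5.1 cells at 3×10^4/well, cultured overnight at 37 °C in 5% CO2, were pretreated 2 h with compound over 0.0004–0.05 μM. Cells were then infected with HCV-GFP at MOI 1, and GFP expression was imaged by epifluorescence microscopy at 48 hpi.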

Data set [12] in a line: Selectivity index, ratio of CC50 for African green monkey Vero cells to EC50 for SFTSV infected in African green monkey Vero cells. The conditions noted are these: read-out: Ratio CC50/EC50. It is filed as toxicity. The gist of the method:
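Vero cells infected with SFTSV at MOI 0.01; virus titre measured 4 days after infection. The cytotoxicity arm used 1×10^4 cells/well with 48 h of serially diluted compound, then a WST-1 absorbance read (OD450/OD630) for CC50. SI is CC50/EC50.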

Data set [13] is described as follows: Selectivity index, ratio of CC50 for human Huh7.5.1 cells to EC50 for EGFP-fused HCV JFH-1 harboring K78E/E2-G451R/NS3-M260K/NS5A-T462I mutant infected in human Huh7.5.1 cells. It is filed as toxicity, cell-based. The conditions noted are these: read-out: Ratio CC50/EC50.
Data set [14] is described as follows: Cytotoxicity against MDCK cells infected with Gaussia tagged Influenza A virus (A/Puerto Rico/8/34(H1N1)) measured after 48 hrs by WST1 assay. It is filed as cell-based, Canis lupus familiaris. The note with it: dog. Summed up: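 Cells at 1×10^4/well, cultured overnight at 37 °C, were incubated 48 h with serially diluted compound. Viability was read by WST-1 absorbance (OD450/OD630).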

Data set [15] deals with Hepatitis C virus. Description: Antiviral activity against EGFP-fused HCV JFH-1 harboring K78E/E2-G451R/NS3-M260K/NS5A-T462I mutation infected in human Huh7.5.1 cells assessed as combination index after 2 days in presence of boceprevir by qRT-PCR analysis. It is filed as functional, Hepacivirus hominis. The gist of the method: as §1
Data set [16] relates to Hepatitis C virus. Description: Antiviral activity against EGFP-fused HCV JFH-1 harboring K78E/E2-G451R/NS3-M260K/NS5A-T462I mutation infected in human Huh7.5.1 cells assessed as reduction in viral RNA level after 2 days in presence of sofosbuvir by qRT-PCR analysis. The conditions noted are these: Hepacivirus hominis. The class given is functional, organism-based. Summed up:
as §2

SMILES strings stand for the structures. Activity calls are given as the source filed them. No cut-off for these calls is given here. Where only a bound is given, the exact number is not on record here.

In the case of `CCN(CC)c1ccc(Oc2ccc(-c3[nH]c4cccc(F)c4c(=O)c3C)cc2F)cc1`, the EC50 in the data set with Hepatitis C virus [1] was 4 to 7 nM; in the data set on Hepatitis C virus [3] (JFH-1, Huh-7.5.1, 48 h), 5 to 7 nM; in the data set on Influenza A virus, 240 nM; in the data set with Enterovirus A71, 4 nM. The CI is given as above 50 in the data set with Hepatitis C virus [2], above 50 in the data set on Hepatitis C virus [9], “>=10 - 50” with Hepatitis C virus [10] and above 50 with Hepatitis C virus [15]. In addition, the Activity entry with Hepatitis C virus [3] (Hepacivirus hominis), in the data set with Hepatitis C virus [5], with Hepatitis C virus [11] and in the data set with Hepatitis C virus [16] was “Dose-dependent effect” throughout. The CC50 at 48 h in [4], in [8] and in data set [14] was above 2500 nM in each case. In data set [6], the result was inactive. Also, the selectivity ratio in data set [7] was above 41; in [12] it was above 8; in [13] it was above 416. For the same compound, the Ratio IC50 in the data set listed under Homo sapiens worked out at 4.
